Measured values gathered from unrelated publications.
Lines come from different studies, so protocols differ.
Target: Dual specificity protein kinase TTK (TTK, Homo sapiens, UniProt P33981)
One construct used (P33981 1-857): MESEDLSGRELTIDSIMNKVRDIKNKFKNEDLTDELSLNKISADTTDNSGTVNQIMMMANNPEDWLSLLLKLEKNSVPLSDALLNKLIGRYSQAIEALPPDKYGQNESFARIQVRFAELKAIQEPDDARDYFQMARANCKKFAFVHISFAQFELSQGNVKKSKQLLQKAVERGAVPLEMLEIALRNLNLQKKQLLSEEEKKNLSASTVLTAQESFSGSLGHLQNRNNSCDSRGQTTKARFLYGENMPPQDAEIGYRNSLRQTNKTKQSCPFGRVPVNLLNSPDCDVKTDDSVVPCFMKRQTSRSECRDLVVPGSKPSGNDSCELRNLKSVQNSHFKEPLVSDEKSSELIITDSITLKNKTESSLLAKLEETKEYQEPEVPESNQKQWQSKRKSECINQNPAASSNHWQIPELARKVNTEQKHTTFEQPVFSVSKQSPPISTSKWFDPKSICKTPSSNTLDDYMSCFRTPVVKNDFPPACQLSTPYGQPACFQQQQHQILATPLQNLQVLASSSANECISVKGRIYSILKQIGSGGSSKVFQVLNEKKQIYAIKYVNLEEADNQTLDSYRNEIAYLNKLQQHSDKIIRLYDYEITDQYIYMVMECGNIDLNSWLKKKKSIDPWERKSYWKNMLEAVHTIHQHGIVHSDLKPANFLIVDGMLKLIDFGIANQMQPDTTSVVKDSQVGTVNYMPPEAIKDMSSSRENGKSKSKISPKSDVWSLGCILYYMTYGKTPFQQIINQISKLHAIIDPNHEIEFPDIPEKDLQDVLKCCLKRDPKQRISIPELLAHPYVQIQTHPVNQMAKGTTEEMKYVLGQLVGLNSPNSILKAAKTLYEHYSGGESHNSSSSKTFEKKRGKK

SMILES	effect on	action	technique	tested at	endpoint	result
Cn1cncc1[C@@](O)(COc1ccc(C#N)cc1-c1ccc(OC(F)(F)F)cc1)c1ccc(C#N)cc1	cell-free assay	–	competition with immobilised ligand	1 µM	remaining binding	100%
Cn1cc(-c2cccc(N3CCc4c(sc5c4CC(C)(C)C5)C3=O)c2CO)cc(Nc2ccncn2)c1=O	enzyme activity	inhibitor	–	1 µM	inhibition	-3%
O=c1[nH]c2ccccc2n1C1CCN(Cc2ccc(-c3[nH]c4cc5ncnc5cc4nc3-c3ccccc3)cc2)CC1	cell-free assay	–	–	0.5 µM	remaining signal	104%
Cn1cc(-c2cc(F)cc(N3CCn4c(cc5c4CCCC5)C3=O)c2CO)cc(Nc2ccc(N3CCN(C4COC4)CC3)cn2)c1=O	enzyme activity	inhibitor	–	0.1 µM	inhibition	-17%
COc1ncccc1-c1cnn2ccc(N3CCN(C(=O)OC(C)C)CC3)nc12	binding	–	competition with immobilised ligand	1 µM	remaining binding	100%
CC(C)(C)c1cc(C=C(C#N)C#N)cc(Br)c1O	enzyme activity	inhibitor	–	0.5 µM	remaining activity	101%
Cc1nn(C)cc1-c1nc2c(N3CCN(Cc4ccc(Cl)cc4)CC3)c(Cl)cnc2[nH]1	binding	–	competition with immobilised ligand	1 µM	remaining binding	100%
N#CC1(c2ccccn2)CCN(Cc2cc(C(=O)O)c(=O)n3ccccc23)CC1	cell-free assay	–	competition with immobilised ligand	1 µM	remaining binding	88%
Nc1ncc(-c2nc(N3CCOCC3)nc(N3CCOCC3)n2)c(C(F)F)n1	binding	–	competition with immobilised ligand	10 µM	remaining binding	84%
